Assay results pooled from the literature.
Lines come from different studies, so protocols differ.
MME: Neprilysin (MME, Homo sapiens, UniProt P08473)
PIP4K2C: Phosphatidylinositol 5-phosphate 4-kinase type-2 gamma (PIP4K2C, Homo sapiens, UniProt Q8TBX8)

Compound | target | observed | action | method | tested at | quantity | result
Cc1ncc(C)n2nc(/C=C/c3nc(N4CCCC4)cc(N4CCOCC4)n3)nc12 | MME | enzyme activity | inhibitor | – | 10 µM | inhibition | -13%
c1ccc(C(NCCNC(c2ccccc2)c2ccccc2)c2ccccc2)cc1 | MME | enzyme activity | inhibitor | – | 10 µM | inhibition | 8%
C#Cc1n[nH]c2c(-c3cn([C@@H](C)c4ccccc4)c(=O)[nH]c3=O)cc(F)cc12 | Tyrosine-protein kinase JAK2 (JAK2, Homo sapiens, UniProt O60674) | enzyme activity | inhibitor | – | 0.1 µM | inhibition | -3%
Cc1nn(C)cc1-c1nc2c(N3CCN(Cc4ccc(Cl)cc4)CC3)c(Cl)cnc2[nH]1 | PIP4K2C | binding | – | competition with immobilised ligand | 1 µM | remaining binding | 80%
COCc1c(-c2cc3cc(C)cc(OC)c3s2)c2c(N)ncnn2c1CN1CCNC(=O)C1 | Nitric oxide synthase, inducible (Nos2, Mus musculus, UniProt P29477) | enzyme activity | inhibitor | – | 10 µM | inhibition | 17%
COc1ncccc1-c1cnn2ccc(N3CCN(C(=O)OC(C)C)CC3)nc12 | PIP4K2C | binding | – | competition with immobilised ligand | 1 µM | remaining binding | 9.5%
Nc1ncc(-c2nc(N3CCOCC3)nc(N3CCOCC3)n2)c(C(F)F)n1 | Citron Rho-interacting kinase (CIT, Homo sapiens, UniProt O14578) | binding | – | competition with immobilised ligand | 10 µM | remaining binding | 91%
C#Cc1n[nH]c2c(-c3cn([C@@H](C)c4ccccn4)c(=O)[nH]c3=O)cc(F)cc12 | Proto-oncogene tyrosine-protein kinase receptor Ret (RET, Homo sapiens, UniProt P07949, V804L) | enzyme activity | inhibitor | – | 0.1 µM | inhibition | 4.5%
Cc1sc2c(c1C)C(c1ccc(Cl)cc1)=N[C@@H](CC(=O)OC(C)(C)C)c1nnc(C)n1-2 | Stimulator of interferon genes protein (STING1, Homo sapiens, UniProt Q86WV6, H232R) | thermal stability | – | DSF | 200 µM | ΔTm | -1.58 °C
CCN(CC)CCCC[C@H](NC(=O)[C@H](CC(C)C)NC(=O)[C@H](C)NC(=O)[C@H](Cc1ccccc1)NC(=O)c1ccc(C(C)(C)C)cc1)C(=O)N[C@@H](CO)C(=O)OC | Bromodomain adjacent to zinc finger domain protein 2A, bromodomain (BAZ2A, Homo sapiens, UniProt Q9UIF9) | thermal stability | – | DSF | 25 µM | ΔTm | -0.23 °C
COc1cc(Nc2ncc(F)c(Nc3ccc4c(n3)NC(=O)C(C)(C)O4)n2)cc(OC)c1OC | Serine/threonine-protein kinase LATS2 (LATS2, Homo sapiens, UniProt Q9NRM7) | binding | – | competition with immobilised ligand | 10 µM | inhibition | 100%
O=C(Nc1cccnn1)N1CCN([C@@H]2CCOc3cc(C(F)(F)F)ccc32)CC1 | MME | enzyme activity | inhibitor | – | 20 µM | inhibition | 3%
C[C@H](C(=O)N[C@H]1COc2ccccc2[C@@H]1S(C)(=O)=O)c1ccc(F)cc1 | MME | enzyme activity | inhibitor | – | 10 µM | inhibition | -1%
